In ChEMBL document CHEMBL1147656, “Biological evaluation of bishydroxymethyl-substituted cage dimeric 1,4-dihydropyridines as a novel class of p-glycoprotein modulating agents in cancer cells” (J Med Chem, 2006):
pIC50: −log10 of the molar value.

Columns and labels:
[1] = target: T1, ATP-dependent translocase ABCB1 (Homo sapiens, UniProt P08183); assay: Ratio of rhodamine123 uptake in MDR1 transfected cells vs parental L5178Y cells at 30 uM; type: functional, cell-based; conditions: mouse
In short: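 Fluorescence activity ratio at 30 µM compound. L5178Y parental and L5178YvMDR cells (2 × 10⁶/mL, serum-free McCoy's 5A) preincubated 10 min at room temperature with compound, then rhodamine 123 (5.2 µM final) added for 20 min at 37 °C. After two PBS washes, 1 × 10⁴ cells read by flow cytometry. Ratio calculated from uptake in treated versus untreated control cells. Mean of two determinations.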

[2] = target: T1, ATP-dependent translocase ABCB1; assay: Inhibition of P-glycoprotein
In short: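 Rhodamine 123 uptake in L5178YvMDR mouse T-lymphoma cells and the parental line, 2 × 10⁶ cells/mL in serum-free McCoy's 5A. Compound preincubated 10 min at room temperature, then rhodamine 123 (5.2 µM final) added for 20 min at 37 °C. Cells washed twice in PBS and 1 × 10⁴ cells read by flow cytometry. IC50 taken from sigmoidal curve of fluorescence activity ratio versus concentration. Mean of two determinations.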

L5178Y = assay: Cytotoxicity against mouse L5178Y cell line; type: functional, cell-based
In short: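 MTT assay on L5178Y mouse T-lymphoma parental cells or the L5178YvMDR (mdr1-transfected) subline. Compound-treated cells cultured 48 h at 37 °C under 5% CO2. MTT added (0.5 mg/mL final) for another 4 h at 37 °C. Formazan dissolved in 10% SDS in 0.01 M HCl overnight, then absorbance read. Absorbance corrected for cell control and compound, IC50 taken from sigmoidal curve. Mean of two determinations.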

T1 sequence (P08183 whole entry): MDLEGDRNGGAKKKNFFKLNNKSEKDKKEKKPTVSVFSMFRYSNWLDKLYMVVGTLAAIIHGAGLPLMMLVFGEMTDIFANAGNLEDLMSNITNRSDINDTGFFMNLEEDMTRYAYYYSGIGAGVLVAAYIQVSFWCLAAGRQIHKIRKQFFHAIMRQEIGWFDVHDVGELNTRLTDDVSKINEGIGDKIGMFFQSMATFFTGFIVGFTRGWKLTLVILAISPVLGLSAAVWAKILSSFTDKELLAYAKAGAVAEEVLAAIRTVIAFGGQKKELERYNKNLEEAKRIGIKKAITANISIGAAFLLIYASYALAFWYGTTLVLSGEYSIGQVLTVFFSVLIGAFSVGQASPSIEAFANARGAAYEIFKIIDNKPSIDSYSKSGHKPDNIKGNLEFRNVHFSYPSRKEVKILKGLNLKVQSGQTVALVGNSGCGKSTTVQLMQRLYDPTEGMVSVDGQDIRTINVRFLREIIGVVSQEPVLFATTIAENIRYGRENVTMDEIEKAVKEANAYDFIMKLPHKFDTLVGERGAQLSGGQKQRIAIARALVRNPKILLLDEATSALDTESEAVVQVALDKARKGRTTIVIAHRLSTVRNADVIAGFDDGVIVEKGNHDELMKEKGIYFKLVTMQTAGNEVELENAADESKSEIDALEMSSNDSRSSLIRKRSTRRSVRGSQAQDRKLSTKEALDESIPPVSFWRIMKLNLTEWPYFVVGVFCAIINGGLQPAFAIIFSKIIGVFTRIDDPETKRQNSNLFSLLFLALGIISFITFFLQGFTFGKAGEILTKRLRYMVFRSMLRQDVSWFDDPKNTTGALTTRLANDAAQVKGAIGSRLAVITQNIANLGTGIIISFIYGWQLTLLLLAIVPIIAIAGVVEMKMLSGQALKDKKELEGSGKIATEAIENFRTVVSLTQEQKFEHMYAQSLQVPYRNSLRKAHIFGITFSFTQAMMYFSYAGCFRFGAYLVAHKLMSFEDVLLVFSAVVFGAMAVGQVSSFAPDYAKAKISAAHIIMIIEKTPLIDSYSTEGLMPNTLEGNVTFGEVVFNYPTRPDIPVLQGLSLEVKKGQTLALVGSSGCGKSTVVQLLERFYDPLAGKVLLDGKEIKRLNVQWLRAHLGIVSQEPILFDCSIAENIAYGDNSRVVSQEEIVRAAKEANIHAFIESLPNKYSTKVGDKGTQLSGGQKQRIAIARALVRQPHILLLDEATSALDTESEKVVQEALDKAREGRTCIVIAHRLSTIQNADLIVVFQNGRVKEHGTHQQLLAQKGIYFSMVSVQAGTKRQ

Row | Compound | Ratio [1] | pIC50 [2] | pIC50 (L5178Y)
1 | COC(=O)N1C2C3C4N(C(=O)OC)C5C(C1[C@]5(CO)[C@H]3c1ccccc1)[C@@H](c1ccccc1)[C@@]24CO | 21.6 | 5.42 | –
2 | CC(C)(C)OC(=O)N1C2C3C4N(C(=O)OC(C)(C)C)C5C(C1[C@]5(CO)[C@H]3c1ccccc1)[C@@H](c1ccccc1)[C@@]24CO | 33 | 5.21 | 5.60
3 | CN1C2C3C4N(C)C5C(C1[C@]5(CO)[C@H]3c1ccccc1)[C@@H](c1ccccc1)[C@@]24CO | 34.3 | 4.75 | 5.15

The next compounds have a higher pIC50 [2] than those just listed; values first:

Row | Ratio [1] | pIC50 [2] | Compound | pIC50 (L5178Y)
4 | 30.8 | > 6.00 | O=C(Oc1ccccc1)N1C2C3C4N(C(=O)Oc5ccccc5)C5C(C1[C@]5(CO)[C@H]3c1ccccc1)[C@@H](c1ccccc1)[C@@]24CO | 4.90
5 | 26.5 | > 6.00 | OC[C@]12C3C4C1N(Cc1ccccc1)C1C(C(N3Cc3ccccc3)[C@]1(CO)[C@H]4c1ccccc1)[C@H]2c1ccccc1 | 4.92
